Key:
[1] = tested on: Splenocyte; assay: Inhibition of Concanavalin A-stimulated cell proliferation in mouse splenocytes after 48 hrs by MTT assay; type: functional, cell-based
In short: (§1)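 Splenocytes came from BALB/c male mice (eight weeks old); red cells were lysed with NH4Cl-Tris. Cells were cultured at 5×10^6 cells/mL with Con A (1 µg/mL) and compounds for 48 h. Results are mean ± SEM of four observations.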

[2] = Inhibition of IL2-dependent mouse CTLL2 cell proliferation after 48 hrs by MTT assay; type: functional, cell-based; settings: CTLL-2, 48 h
In short: (§2)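 CTLL-2 cells were washed free of IL-2 and FBS, then resuspended at 5×10^5 cells/mL in growth medium without IL-2. They were incubated with compounds plus IL-2 (50 U/mL) for 48 h at 37 °C and 5% CO2. Proliferation was read by MTT assay. Results are mean ± SEM of four observations.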

[3] = tested on: RAW264.7; assay: Antiinflammatory activity against mouse RAW264.7 cells assessed as inhibition of LPS-induced TNFalpha production after 4 hrs by ELISA; type: functional, cell-based; settings: RAW264.7, 4 h
In short: (§3)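 Compounds were dissolved in vehicle (propylene glycol/ethanol/DMSO), kept at ≤0.1% final, and added with LPS (1 µg/mL) for 4 h. Supernatant TNF-α was measured by mouse TNF-α ELISA. Results are mean ± SEM of four observations in triplicate.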

[4] = tested on: RAW264.7; assay: Antiinflammatory activity against mouse RAW264.7 assessed as inhibition of IFN-gamma-induced NO production after 24 hrs; type: functional, cell-based; settings: RAW264.7, 24 h
In short: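 RAW264.7 mouse macrophages kept in RPMI 1640 with 10% FBS and antibiotics, 37 °C, 5% CO2. Cells pre-cultured 18 h at 1×10^6 cells/mL, then given graded compound concentrations plus IFN-γ (50 U/mL) for 24 h. Supernatant nitrite read by Griess reagent (10 min, room temperature) at OD550, quantified against a sodium nitrite standard curve. Mean ± SEM, four separate observations in triplicate.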

[5] = tested on: RAW264.7; assay: Antiinflammatory activity against mouse RAW264.7 assessed as inhibition of LPS-induced NO production after 24 hrs; type: functional, cell-based; settings: RAW264.7, 24 h
In short: (§4)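 RAW264.7 cells were plated at 1×10^6 cells/mL and held 18 h. Compounds were then added with LPS (1 µg/mL) for lines 1 and 3, or IFN-γ (50 U/mL) for line 2, and incubated 24 h. Supernatant nitrite was measured with Griess reagent (10 min, room temperature) at OD550 against a sodium nitrite standard curve. Detection limit was 0.5 µM. Results are mean ± SEM of four observations run in triplicate.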

[6] = Inhibition of IL2-dependent mouse CTLL2 cell proliferation at 80 uM after 48 hrs by MTT assay; type: functional; settings: CTLL-2, 48 h; in short: as §2
[7] = Antiinflammatory activity against mouse splenocytes assessed as inhibition of ConA-stimulated proliferation at 80 uM after 48 hrs by MTT assay; type: functional; settings: Splenocyte; in short: as §1
[8] = tested on: RAW264.7; assay: Antiinflammatory activity against mouse RAW264.7 cells assessed as inhibition of IFN-gamma-induced NO production at 20 uM after 24 hrs; type: functional; parameters: scale not given: the % may be the effect or the level left; in short: as §4
[9] = tested on: RAW264.7; assay: Antiinflammatory activity against mouse RAW264.7 cells assessed as inhibition of LPS-induced NO production at 80 uM after 24 hrs; type: functional; settings: RAW264.7, 24 h; in short: as §4
[10] = tested on: SUP-T1; assay: Cytotoxicity against human Sup-T1 cells at 80 uM after 48 hrs by MTT assay; settings: SUP-T1, 48 h
[11] = tested on: RAW264.7; assay: Antiinflammatory activity against mouse RAW264.7 cells assessed as inhibition of LPS-induced TNFalpha production at 80 uM after 4 hrs by ELISA; type: functional; settings: RAW264.7, 4 h
In short: as §3, with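 “RAW264.7 cells (2×10^6 cells/mL) were pre-incubated 18 h in RPMI 1640 with 10% FBS. Compounds” for “Compounds”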

For `C/C(O)=C(\C#N)C(=O)Nc1ccc(C(F)(F)F)cc1` [TERIFLUNOMIDE], the IC50 [1] was 6.7 µM and the IC50 [2] was 11.2 µM.

With `CC(=O)CCCCn1c(=O)c2c(ncn2C)n(C)c1=O` [PENTOXIFYLLINE] the IC50 [3] was 247 µM.

In the case of `COC(=O)[C@@H](N)CCCNC(=N)N[N+](=O)[O-]` [L-NAME], the IC50 [4] is reported as 116 µM and the IC50 [5] is reported as 193 µM.

Work on `C[C@]12C=CC(=O)C=C1CC[C@@H]1[C@@H]2[C@@H](O)C[C@@]2(C)[C@H]1CC[C@]2(O)C(=O)CO` [PREDNISOLONE] yielded an IC50 [3] of 25.4 µM.

With `COc1cc([C@@H]2Oc3c(OC)cc(/C=C/CO[C@@H]4O[C@H](CO)[C@@H](O)[C@H](O)[C@H]4O)cc3[C@H]2CO)cc(OC)c1OC` [WOORENOSIDE I] the inhibition at 80 µM [6] was -5.4%, the inhibition at 80 µM [7] was 24.8% and the Activity [8] was 8.5%. For the same compound, the inhibition at 80 µM [9] was 34.7%, the inhibition at 80 µM [10] was 32.1% and the inhibition at 80 µM [11] was 15.4%.

In the case of `N[C@H]1CONC1=O` [LEVCYCLOSERINE], the IC50 [1] is reported as 3.5 µM.

Compound `CCCC(=O)Nc1ncnc2c1ncn2[C@@H]1O[C@@H]2COP(=O)(O)O[C@H]2[C@H]1OC(=O)CCC` [BUCLADESINE] has an IC50 [3] of 28.9 µM and an IC50 [2] of 576 µM.

From ChEMBL document CHEMBL1155578, “In vitro antiinflammatory effects of neolignan woorenosides from the rhizomes of Coptis japonica” (J Nat Prod, 2000)
